OX1R antag-1 = antagonists of human orexin 1 receptor; O43613; CHO/OX1R cells, Fluo-8 calcium fluorescence, orexin A; 330,000 tested, 0.43% active; AID 434989; inhibition, % at 5 µM;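 active = inhibition above its plate's threshold, mean inhibition of all tested compounds on the plate plus 3 SD, cut at about 37% in these data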;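 note: 0% = orexin A challenge wells and 100% = SB-334867-A antagonist wells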
CHO parental Ca = counter-screen: ATP calcium response change in parental CHO cells; inhibition, % at 5.6 µM; 330,000 tested, 0.63% active; parental CHO-K1, ATP-induced calcium, Fluo-8 fluorescence;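 active = inhibition above that plate's mean sample inhibition plus 3 SD, cut at about 26% in these data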;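 note: 0% = ATP-challenged DMSO wells and 100% = DMSO wells without ATP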
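Assay system – parental CHO cells · Reagent – ATP stimulus · Detection – intracellular calcium via Fluo-8 no-wash fluorescent dye · Evaluation – percent inhibition of ATP-evoked calcium rise, normalized to controls · Controls – ATP wells versus no-ATP DMSO wells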
OX1R antag-2 = blocks the human orexin 1 receptor; O43613; inhibition, % at 6.6 µM; OX1R-expressing cells, FRET antagonist read-out; 330,000 tested, 1.8% active; in the data active = inhibition mostly above about 38%, no sharp cut-off; inactive = mostly below about 40%;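 note: 0% = agonist challenge alone and 100% = reference antagonist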
GalR3 antag = antagonists of human GalR3 | O60755 | HEK293 GalR3-CNG cAMP membrane potential fluorescence; galR3 body fused to GalR1 C-terminus | inhibition, % at 3 µM | 360,000 tested, 0.44% active;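 active = inhibition above the screen-wide average plus 3 SD, cut at about 13% in these data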;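 note: forskolin and galanin both at EC90 stimulate the cells; cAMP rise reported by CNG channel membrane potential dye signal; 0% = forskolin plus galanin with DMSO and 100% = forskolin alone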
Target sequence (O60755 1-299 limits assumed): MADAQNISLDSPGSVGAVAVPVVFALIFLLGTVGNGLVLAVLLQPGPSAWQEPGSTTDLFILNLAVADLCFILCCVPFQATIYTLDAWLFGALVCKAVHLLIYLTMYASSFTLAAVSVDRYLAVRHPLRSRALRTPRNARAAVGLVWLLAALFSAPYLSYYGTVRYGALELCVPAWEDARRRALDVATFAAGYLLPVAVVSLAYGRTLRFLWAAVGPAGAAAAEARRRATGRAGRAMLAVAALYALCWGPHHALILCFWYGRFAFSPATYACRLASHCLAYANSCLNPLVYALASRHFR
GPR7 antag = antagonists of human GPR7 (neuropeptides B/W receptor 1). P48145. GPR7-expressing cells, fluorescence antagonist assay. inhibition, % at 4.4 µM. 290,000 tested, 1.1% active. AID 1861; in the data active = inhibition above about 16%, passing the limit was not always enough;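 note: cells stimulated with the agonist NPW; 0% = agonist with vehicle and 100% = vehicle without agonist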
Target sequence (P48145 whole entry, looked up): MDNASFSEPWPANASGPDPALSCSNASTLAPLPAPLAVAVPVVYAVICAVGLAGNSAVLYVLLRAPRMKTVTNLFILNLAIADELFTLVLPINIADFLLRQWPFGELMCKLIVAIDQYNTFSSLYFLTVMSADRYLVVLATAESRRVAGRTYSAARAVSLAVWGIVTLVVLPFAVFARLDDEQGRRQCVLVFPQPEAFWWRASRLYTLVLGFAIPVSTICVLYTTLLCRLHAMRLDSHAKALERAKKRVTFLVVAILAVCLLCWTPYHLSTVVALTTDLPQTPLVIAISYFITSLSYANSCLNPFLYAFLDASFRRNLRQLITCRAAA
GPR7 antag cf = confirmation of human GPR7 antagonists; 2,400 tested, 52% active; shares compounds with GPR7 antag; inhibition, % at 4.4 µM; GPR7-expressing cells, calcium fluorescence antagonist mode; in the data active = inhibition above about 24%;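 note: stimulated with the GPR7 agonist NPW; 0% = agonist plus vehicle and 100% = vehicle alone without agonist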
MCHR1 antag = MCHR1 (human) antagonism in GPR7 counter-screen | shares compounds with GPR7 antag | MCHR1-expressing cells, fluorescence antagonist assay | inhibition, % at 4.4 µM | 2,400 tested, 62% active | AID 2148; in the data active = inhibition above about 22%;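 note: 0% = vehicle with agonist and 100% = vehicle without agonist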
Starred values were filed as active, the others as inactive; x = no result shown. In the library only some 3.1% were active in any assay of this set; here they are far more common.

SMILES | OX1R antag-1 | CHO parental Ca | OX1R antag-2 | GalR3 antag | GPR7 antag | GPR7 antag cf | MCHR1 antag
O=C(NCc1cccc(Cl)c1)c1ccc(-c2csnn2)cc1 | -12.3 | 13.7 | 3.1 | 5.2 | 24.9* | 14.6 | 12.0
COc1ccc(CN2CCc3c([nH]c4ccccc34)C2)cc1Br | -22.4 | -17.6 | 9.6 | -5.1 | 41.8* | 52.0* | 37.6*
Cc1ccc(-n2c(C)nnc2SCC(=O)N(C)c2c(N)n(Cc3ccccc3)c(=O)[nH]c2=O)cc1 | 11.2 | -12.8 | 1.8 | -4.8 | x | x | x
COc1ccccc1-c1nnc(C2CCN(S(=O)(=O)c3ccc([N+](=O)[O-])cc3)CC2)o1 | -6.4 | -20.8 | 21.8 | 1.8 | 21.2* | 48.2* | 31.7*
CC(=O)c1c(C)[nH]c(C(=O)OCc2nnc(-c3ccc([N+](=O)[O-])cc3)o2)c1C | 9.7 | 10.8 | 15.2 | -7.9 | x | x | x
O=C(Nc1ccnn1C1CCN(Cc2c(F)cccc2Cl)CC1)C1CCCC1 | -23.1 | -22.2 | 2.6 | -6.3 | 7.2 | x | x
CC(NCCCOc1cccc2ccccc12)c1ccccc1 (centres undefined) | -16.5 | 6.1 | -13.7 | -15.1 | 24.6* | 56.5* | 49.8*
Cc1nc(NCCO)c(C#N)c2c1COC(C)(C)C2 | 2.3 | -7.6 | 3.6 | -0.9 | 25.9* | -20.7 | -4.8
COc1ccc(C2Nc3ccccc3C(=O)N2Cc2ccco2)cc1COc1ccc(F)cc1 (centres undefined) | -11.8 | 1.2 | 18.1 | -6.6 | 27.4* | 29.3* | 24.8*
O=C(COC(=O)CNS(=O)(=O)c1ccc2ccccc2c1)Nc1ccccc1Sc1ccccc1 | 12.8 | 2.9 | 20.3 | -2.1 | 22.8* | 32.1* | 34.2*
CC1CCC2(CC1)NC(=O)N(CC(=O)Nc1ccc3c(c1)CCC3)C2=O (centres undefined) | -18.5 | -17.0 | 22.1 | -0.7 | -3.8 | x | x
O=C(c1ccccn1)N(Cc1ccco1)C1(C(=O)NC2CCCC2)CCCCC1 | -16.0 | -11.1 | 16.8 | -4.5 | 36.6* | 28.4* | 20.7
Cc1cc(C)cc(NC(=O)C2C3C=CC4(O3)C2C(=O)N(CCCN2CCCC2)C4C(=O)NC2CCCC(C)C2C)c1 (centres undefined) | -28.7 | -13.4 | 15.3 | -7.3 | 26.7* | -18.9 | -10.8
CCOC(=O)/C(C#N)=C/Nc1cc(OC)ccc1OC | -31.3 | -17.8 | 6.7 | -2.5 | -18.1 | x | x
O=C(Cc1cccs1)N(Cc1ccco1)C1(C(=O)NC2CCCC2)CCCCC1 | -8.8 | -15.9 | 17.9 | -6.0 | 45.9* | 52.7* | 45.2*
Cc1c(O)ccoc1=O | -1.5 | -8.6 | 14.3 | 0.5 | 21.3* | -0.8 | -6.3
Cc1c(C(=O)N2CCN(Cc3ccc4c(c3)OCO4)CC2)sc2ncnc(N3CCN(c4ccccc4)CC3)c12 | -4.0 | 1.6 | 16.6 | 2.9 | 43.7* | 44.5* | 81.4*
CC(C)CN1CCCC(N2CCN(c3cccc(Cl)c3)CC2)C1 (centres undefined) | -42.0 | 4.1 | 7.0 | -3.0 | 27.4* | -5.9 | 0.4
Cc1ccc2[nH]c(=O)c(CN(CCCN(C)C)C(=S)NCCc3ccccc3)cc2c1 | -23.0 | -7.1 | 14.6 | -7.3 | 19.9 | x | x
CCC1(C)CC2(CCCN(CCC(O)(c3ccccc3)c3ccccc3)C2)CCO1 (centres undefined) | -33.0 | -20.9 | 10.4 | -5.7 | 26.2* | 16.3 | 16.2
COC(=O)C1=C(C)N(Cc2ccc(C(F)(F)F)cc2)C(=NCc2ccccc2C(F)(F)F)NC1c1ccccc1 (centres undefined) | x | x | x | -6.0 | x | x | x
O=C(C1=COCCO1)N1CCN(c2nc3ccc([N+](=O)[O-])cc3s2)CC1 | -8.6 | 19.6 | 15.7 | -3.3 | x | x | x
CCOC(=O)N1CN(C(=O)OCC)CN(C(=O)OCC)C1 | -31.6 | 3.0 | 11.0 | -10.8 | 17.8* | -12.0 | -7.4
CCOC(=O)c1c(C)[nH]c(C(=O)COC(=O)CNC(=O)c2ccccc2Cl)c1C | -23.5 | -16.3 | 10.6 | 2.0 | 1.6 | x | x
CC1=Nc2ccccc2/C1=C/c1c(N)n2c(S(=O)(=O)C(C)C)nsc2nc1=O | -18.1 | -5.6 | 9.1 | 0.4 | -1.7 | x | x
SMILES | OX1R antag-1 | CHO parental Ca | OX1R antag-2 | GalR3 antag | GPR7 antag | GPR7 antag cf | MCHR1 antag
COc1ccccc1CNS(=O)(=O)c1ccc(Cl)s1 | -7.0 | -10.9 | 26.8 | -10.0 | 23.0* | 2.4 | 9.9
COc1ccc(S(=O)(=O)N2CCN(CCO)CC2)cc1-c1nnc2c3ccccc3c(C)nn12 | -8.8 | 6.0 | 11.3 | 10.6 | -15.7 | x | x
COc1ccc(-c2noc(CN(C)C(=O)CCCN3C(=O)[C@H]4CC=CC[C@H]4C3=O)n2)cc1 | x | x | x | -5.1 | x | x | x
Cc1cc(NC(=O)CSc2nnc(COc3cccc(C)c3C)n2Cc2ccco2)no1 | -0.1 | -5.9 | 9.0 | -4.0 | 7.9 | x | x
CCc1cccc(CC)c1NC(=O)Cn1c(-c2ccc(F)cc2)noc1=O | -30.3 | -17.6 | 31.8 | -8.6 | 27.5* | 16.1 | 18.2
Cc1ccc(CNC(=O)C(NS(=O)(=O)c2cccc3nsnc23)C(C)C)cc1 (centres undefined) | -18.2 | -11.8 | 38.2 | -7.4 | -16.7 | x | x
O=C(N/N=C/c1cn(-c2cccs2)nc1-c1ccccc1)c1ccccc1Cl | -14.3 | -0.7 | 12.3 | -4.0 | -12.9 | x | x
CCCCN(C(=O)c1cc2c(s1)CCCCC2)c1c(N)n(CCC)c(=O)[nH]c1=O | -26.9 | -14.7 | 1.9 | -2.8 | x | x | x
CC(O)CNc1nc2ccccc2n1CC(=O)NC12CC3CC(CC(C3)C1)C2 (centres undefined) | -10.8 | -8.8 | 16.1 | -9.7 | 4.4 | x | x
O=C(O)CCCNS(=O)(=O)c1cccc2nsnc12 | -0.5 | -9.6 | 40.7 | -2.1 | -0.1 | x | x
COc1ccc2cc(C(=O)NCc3ccccc3)c(=O)oc2c1 | -4.3 | -3.5 | 7.9 | -12.1 | 34.3* | 12.1 | 1.0
O=C(c1nnsc1S(=O)c1ccc(Cl)cc1)N1CCOCC1 (centres undefined) | x | x | x | -4.4 | 25.3* | 36.8* | 92.1*
O=S(=O)(NCc1ccccc1F)c1cccc(S(=O)(=O)N2CCOCC2)c1 | -3.5 | -11.9 | 14.6 | -5.7 | -5.4 | x | x
CC(C(=O)N1CCN(Cc2ccc3c(c2)OCO3)CC1)c1ccc([N+](=O)[O-])cc1 (centres undefined) | -26.4 | -19.6 | 26.1 | -4.2 | 27.2* | 26.9* | 27.5*
Cc1cc([N+](=O)[O-])nn1CC(=O)Nc1c(C)n(C)n(-c2ccccc2)c1=O | -19.4 | -14.4 | 29.1 | -4.8 | 31.3* | -1.6 | 1.2
Cc1ccc(CCNC(=O)C2CC(=O)N(C3CCCCC3)C2)cc1 (centres undefined) | -55.5 | -10.8 | 5.5 | -7.8 | 27.5* | -12.8 | -1.1
O=S(=O)(c1ccc(Br)s1)N1CCN(c2ccnc3cc(Cl)ccc23)CC1 | -2.3 | 9.4 | 12.8 | 0.7 | 27.7* | 36.6* | 29.0*
CC(O)CN(C)CC/C=C1/c2ccccc2CSc2ccccc21 (centres undefined) | -15.2 | -16.1 | 22.2 | -12.1 | 22.1* | 17.3 | 17.5
NS(=O)(=O)c1ccc(CNC(=S)Nc2ccc(Cl)c(Cl)c2)cc1 | 14.8 | 11.8 | 31.2 | -4.9 | 33.2* | 41.2* | 40.1*
O=C1NC(=O)C2C1C(c1cccs1)NN2Cc1ccccc1 (centres undefined) | -8.8 | -0.3 | 2.9 | 0.3 | -6.4 | x | x
